Four compounds from ChEMBL document CHEMBL4152273, “Development of novel amino-quinoline-5,8-dione derivatives as NAD(P)H:quinone oxidoreductase 1 (NQO1) inhibitors with potent antiproliferative activities” (Eur J Med Chem, 2018) can be followed below.

The structures appear in SMILES notation. Active and inactive are the calls of the source. The rule behind the calls is not given here.

The species entered for series [1] is Homo sapiens. Description: Increase in ROS production in human KBVIN cells after 24 hrs in presence of H2O2 by DCFH-DA dye based flow cytometry. The format is functional, cell-based. On the technique in general: In flow cytometry, cells or beads pass a laser one at a time.
Series [2] deals with HeLa S3. The series is described as follows: Induction of mitochondrial membrane potential loss in human HeLaS3 cells after 24 hrs by MITO-ID MP dye based assay. The format is functional, cell-based. The essentials:
(§1)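 Cells plated at 2.5 × 10^5/mL and treated with 0.01–5 μM, CCCP as positive control or DMSO vehicle for 24 h at 37 °C. MITO-ID MP dye loaded in the dark for 30 min at 37 °C, then fluorescence read at Ex 490 nm and Em 590 nm.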

The target of series [3] is T1, NAD(P)H dehydrogenase [quinone] 1 (Homo sapiens, UniProt P15559). The series is described as follows: Inhibition of NQO1 activity in human KBVIN cells incubated for 24 hrs measured every 20 secs for 5 mins. The format is cell-based.
For series [4], the species on record is Homo sapiens. Description: Induction of mitochondrial membrane potential loss in human KBVIN cells after 24 hrs by MITO-ID MP dye based assay. The format is functional, cell-based. A digest of the protocol:
as §1

Series [5] deals with T1, NAD(P)H dehydrogenase [quinone] 1. Description: Inhibition of NQO1 activity in human HeLaS3 cells incubated for 24 hrs measured every 20 secs for 5 mins. The format is cell-based.
For series [6], the system named is HeLa S3. The series is described as follows: Increase in ROS production in human HeLaS3 cells after 24 hrs in presence of H2O2 by DCFH-DA dye based flow cytometry. The format is functional, cell-based.
Series [7] concerns HeLa S3. The series is described as follows: Cytotoxicity against human HeLaS3 cells assessed as decrease in cell viability after 72 hrs in presence of free radical scavenger NAc by MTT assay. The format is functional, cell-based. As to conditions: HeLa S3, 72 h, in the assay text read “SRB assay” for “MTT assay”. The essentials:
(§2)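 NQO1 dependency: cells co-treated for 72 h with test compound plus […] or 40 mM N-acetylcysteine. Viability read by SRB: TCA fixation, 0.04% sulforhodamine B staining, acetic acid wash, dye solubilized in 10 mM Tris base, absorbance at 515 nm. Results given as IC50 or mean ± SD; three independent measurements.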
On the technique in general: Formazan colour is commonly taken as a measure of viable cells.

Series [8] is described as follows: Cytotoxicity against human KBVIN cells assessed as decrease in cell viability after 72 hrs in presence of free radical scavenger NAc by MTT assay. Format: functional, cell-based. To be noted: in the assay text read “SRB assay” for “MTT assay”. A digest of the protocol:
as §2

Series [9] concerns HeLa S3. The series is described as follows: Cytotoxicity against human HeLaS3 cells assessed as decrease in cell viability after 72 hrs in presence of NQO1 inhibitor dicoumarol by MTT assay. Format: functional, cell-based. To be noted: HeLa S3, 72 h, in the assay text read “SRB assay” for “MTT assay”. A digest of the protocol: as §2
The nature of series [10]: Cytotoxicity against human KBVIN cells assessed as decrease in cell viability after 72 hrs in presence of NQO1 inhibitor dicoumarol by MTT assay. Format: functional, cell-based. As to conditions: in the assay text read “SRB assay” for “MTT assay”. The essentials:
as §2

In series [11] the test system is HeLa S3. Description: Induction of apoptosis in human HeLaS3 cells after 72 hrs by annexin V-FITC/PI dual staining based flow cytometry. The format is functional, cell-based. The essentials: (§3)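 Cells cultured overnight, then exposed in triplicate to 0.2, 0.6 or 1.8 μM or vehicle for 72 h. Annexin V-positive percentage given as mean ± SD of three independent experiments.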

Series [12] can be described thus: Cytotoxicity against human EEC assessed as decrease in cell viability after 72 hrs by MTT assay. The essentials: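 Endometrial epithelial cells maintained in RPMI-1640 with 10% FBS at 37 °C, 5% CO2. Exposed 72 h to the indicated concentrations, proliferation assessed by MTT; inhibition (%) reported as mean ± SD of three independent experiments.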
For series [13], the system named is HeLa S3. Description: Induction of apoptosis in human HeLaS3 cells assessed as increase in caspase-3 cleavage at 0.2 to 1.8 uM after 72 hrs by Western blot analysis. The format is functional, cell-based. A digest of the protocol: (§4)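 Sub-confluent cells at 1.5 × 10^5/mL treated 72 h in DMEM with 10% FBS at the indicated doses or 0.1% DMSO vehicle. Lysates immunoblotted for Bax, Bcl-2 and caspase-3, detected with HRP secondary antibodies and chemiluminescence. Band densities normalized to β-actin by densitometry; mean ± SD of three separate experiments.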
On the technique in general: Immunoblotting shows a protein as a band on a membrane.

The subject of series [14] is HeLa S3. Description: Induction of apoptosis in human HeLaS3 cells assessed as annexin V-positive cells at 0.6 uM after 72 hrs by annexin V-FITC/PI dual staining based flow cytometry relative to control. Format: functional. A digest of the protocol:
as §3

The subject of series [15] is HeLa S3. The series is described as follows: Induction of apoptosis in human HeLaS3 cells assessed as decrease in Bcl-2 expression levels after 72 hrs by Western blot analysis. The format is functional, cell-based. The essentials:
as §4

Series [16] has as its system HeLa S3. Description: Induction of apoptosis in human HeLaS3 cells assessed as annexin V-positive cells at 1.8 uM after 72 hrs by annexin V-FITC/PI dual staining based flow cytometry relative to control. Format: functional. The essentials: as §3
The subject of series [17] is HeLa S3. Description: Induction of apoptosis in human HeLaS3 cells assessed as annexin V-positive cells at 0.2 uM after 72 hrs by annexin V-FITC/PI dual staining based flow cytometry relative to control. Format: functional. A digest of the protocol:
as §3

The test system of series [18] is HeLa S3. Description: Induction of apoptosis in human HeLaS3 cells assessed as increase in Bax expression levels after 72 hrs by Western blot analysis. The format is functional, cell-based. The essentials:
as §4

T1 sequence (P15559 whole entry): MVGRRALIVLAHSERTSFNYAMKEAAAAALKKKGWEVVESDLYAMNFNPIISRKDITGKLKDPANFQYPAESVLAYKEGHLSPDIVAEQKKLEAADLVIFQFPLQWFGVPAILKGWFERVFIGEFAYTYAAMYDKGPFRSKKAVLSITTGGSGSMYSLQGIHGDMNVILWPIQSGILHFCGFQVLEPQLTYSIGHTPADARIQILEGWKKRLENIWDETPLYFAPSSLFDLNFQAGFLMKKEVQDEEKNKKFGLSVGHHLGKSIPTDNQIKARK

On to `O=C1C=C(NCCc2c[nH]c3ccccc23)C(=O)c2ncccc21`, for which the Activity entry in the series filed under Homo sapiens [1], with HeLa S3 [2], in the series listed under Homo sapiens [4] and with HeLa S3 [6] was “Dose-dependent effect” each time. The IC50 in series [3] was found to be 550 nM; in [5], 6250 nM.

Consider `COC(=O)/C=C/c1cccc(CNC2=CC(=O)c3ncccc3C2=O)c1`, for which the Activity result in the series listed under Homo sapiens [1], with HeLa S3 [2], in the series filed under Homo sapiens [4] and in the series on HeLa S3 [6] was “Dose-dependent effect” each time. In addition, the IC50 is 530 nM in series [3] and 5250 nM in series [5].

`CN1CCN(c2ccc(NC3=CC(=O)c4ncccc4C3=O)cc2)CC1`: the concentration for half-maximal inhibition (IC50) (in the series on HeLa S3 [7]; in [8]; in the series on HeLa S3 [9]; in series [10]) was > 3000 nM in each case. Further, the Activity result in the series filed under Homo sapiens [1], in the series with HeLa S3 [2], in the series listed under Homo sapiens [4] and in the series on HeLa S3 [6] was “Dose-dependent effect” in each case.

For the compound `CN1CCN(c2ccc(NC3=CC(=O)c4cccnc4C3=O)cc2)CC1`, the IC50 in the series on HeLa S3 [7] was > 3000 nM; in series [8], > 3000 nM; in series [3] it was 570 nM; with HeLa S3 [9], > 3000 nM; in series [10] it was > 3000 nM; in series [5], 440 nM. In addition, the Activity result in the series listed under Homo sapiens [1] is “Dose-dependent effect”; in the series on HeLa S3 [11], “Dose-dependent effect”; in series [12], “Non-Toxic”; in the series with HeLa S3 [2], “Dose-dependent effect”; in the series with HeLa S3 [14], 27.6%; in the series filed under Homo sapiens [4] it was “Dose-dependent effect”. Further, the Activity entry with HeLa S3 [15] is “Dose-dependent effect”; in the series with HeLa S3 [16], 66.3%; in the series on HeLa S3 [17] it was 12.8%; in the series with HeLa S3 [18], “Dose-dependent effect”; in the series with HeLa S3 [6], “Dose-dependent effect”. Further, the outcome in the series on HeLa S3 [13] was Active.

One may read the IC50 as the point on the concentration scale where inhibition reaches its midpoint.
